Tested on: HEK293
Test: Ratio of IC50 for intracellular chymotrypsin-like activity of 20S proteasome in human HEK293 cells to IC50 for in vitro chymotrypsin-like activity of 20S proteasome
Assay type: cell-based
Settings: not given

| Compound | Ratio IC50 |
| --- | --- |
| CC[C@H](N)C(=O)N[C@@H](CC(C)C)B(O)O | > 90 |
| CCC[C@H](N)C(=O)N[C@@H](CC(C)C)B(O)O | > 90 |
| CC(C)C[C@H](NC(=O)[C@@H](N)CO)B(O)O | > 50 |
| CC(C)C[C@H](NC(=O)[C@H](Cc1ccccc1)NC(=O)c1cnccn1)B(O)O [BORTEZOMIB] | 2.7 |
| CC(C)C[C@H](NC(=O)[C@@H](N)Cc1cc(F)cc(F)c1)B(O)O | 18 |
| CC(C)C[C@H](NC(=O)[C@@H](N)C(C)(C)C)B(O)O | > 110 |

Tested on: HEK293
Test: Metabolic stability in human HEK293 cells assessed as cell lysate-mediated compound degradation at 10^-4 M after 24 hrs by LCMS analysis
Assay type: ADME, cell-based
Settings: hek293, 24 h, 100 µM

| Stability | Compound |
| --- | --- |
| Unstable | CC(C)C[C@H](NC(=O)[C@H](Cc1ccccc1)NC(=O)[C@@H](N)CC(C)C)B(O)O |

Tested on: not listed separately
Test: Ratio of CC50 for human follicular small-cell lymphocytic leukemia cells to IC50 for intracellular chymotrypsin-like activity of 20S proteasome in human HEK293 cells
Settings: not given

| Compound | Ratio CC50/IC50 |
| --- | --- |
| CC[C@H](N)C(=O)N[C@@H](CC(C)C)B(O)O | <0.2 |
| CCC[C@H](N)C(=O)N[C@@H](CC(C)C)B(O)O | <0.1 |
| CC(C)C[C@H](NC(=O)[C@@H](N)CO)B(O)O | <0.2 |
| CC(C)C[C@H](NC(=O)[C@H](Cc1ccccc1)NC(=O)c1cnccn1)B(O)O [BORTEZOMIB] | 0.16 |
| CC(C)C[C@H](NC(=O)[C@@H](N)Cc1cc(F)cc(F)c1)B(O)O | 0.06 |
| CC(C)C[C@H](NC(=O)[C@@H](N)C(C)(C)C)B(O)O | <0.07 |

Tested on: not listed separately
Test: Metabolic stability in human FSCLL cells assessed as cell lysate-mediated compound degradation at 10^-4 M after 24 hrs by LCMS analysis
Assay type: ADME, cell-based
Settings: 100 µM

| Stability | Compound |
| --- | --- |
| Unstable | CC(C)C[C@H](NC(=O)[C@H](Cc1ccccc1)NC(=O)[C@@H](N)CC(C)C)B(O)O |

Tested on: not listed separately
Test: Inhibition of chymotrypsin-like activity of 20S proteasome using suc-LLVY-AMC as substrate preincubated for 10 mins before substrate addition at pH 2.0 by fluorescence assay
Settings: not given
How it was run: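 Inhibitor from 0.1 M ethanol stock diluted into pH 2.0 buffer (0.148 M HCl, 0.052 M KCl) and equilibrated overnight at room temperature (24 h per text). 20S proteasome SDS-activated, preincubated 10 min with inhibitor; Suc-LLVY-AMC added; fluorescence (ex 360/em 460 nm) read after 30 min. Assay-well pH checked. Quadruplicates; variable-slope sigmoidal fit.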

| IC50 | Compound |
| --- | --- |
| 110 nM | CC[C@H](N)C(=O)N[C@@H](CC(C)C)B(O)O |
| 110 nM | CCC[C@H](N)C(=O)N[C@@H](CC(C)C)B(O)O |
| 190 nM | CC(C)C[C@H](NC(=O)[C@@H](N)CO)B(O)O |
| 10 nM | CC(C)C[C@H](NC(=O)[C@H](Cc1ccccc1)NC(=O)c1cnccn1)B(O)O [BORTEZOMIB] |
| 43 nM | CC(C)C[C@H](NC(=O)[C@@H](N)Cc1cc(F)cc(F)c1)B(O)O |
| 100 nM | CC(C)C[C@H](NC(=O)[C@@H](N)C(C)(C)C)B(O)O |

Tested on: not listed separately
Test: Ratio of CC50 for human follicular small-cell lymphocytic leukemia cells to IC50 for chymotrypsin-like activity of 20S proteasome at pH 2.0
Settings: not given

| Compound | Ratio CC50/IC50 |
| --- | --- |
| CC[C@H](N)C(=O)N[C@@H](CC(C)C)B(O)O | 14 |
| CCC[C@H](N)C(=O)N[C@@H](CC(C)C)B(O)O | 10 |
| CC(C)C[C@H](NC(=O)[C@@H](N)CO)B(O)O | 8.9 |
| CC(C)C[C@H](NC(=O)[C@H](Cc1ccccc1)NC(=O)c1cnccn1)B(O)O [BORTEZOMIB] | 0.4 |
| CC(C)C[C@H](NC(=O)[C@@H](N)Cc1cc(F)cc(F)c1)B(O)O | 1 |
| CC(C)C[C@H](NC(=O)[C@@H](N)C(C)(C)C)B(O)O | 7 |

Tested on: not listed separately
Test: Inhibition of chymotrypsin-like activity of 20S proteasome using suc-LLVY-AMC as substrate preincubated for 10 mins before substrate addition at pH 7.6 by fluorescence assay
Settings: not given
How it was run: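 Inhibitor from 0.1 M ethanol stock diluted into pH 7.6 buffer (25 mM HEPES, 0.5 mM EDTA) and equilibrated overnight at room temperature (24 h per text). SDS-activated 20S proteasome preincubated 10 min with inhibitor before Suc-LLVY-AMC; fluorescence ex 360/em 460 nm after 30 min. Quadruplicates; variable-slope sigmoidal fit.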

| IC50 | Compound |
| --- | --- |
| 300 nM | CC[C@H](N)C(=O)N[C@@H](CC(C)C)B(O)O |
| 540 nM | CCC[C@H](N)C(=O)N[C@@H](CC(C)C)B(O)O |
| 1100 nM | CC(C)C[C@H](NC(=O)[C@@H](N)CO)B(O)O |
| 14 nM | CC(C)C[C@H](NC(=O)[C@H](Cc1ccccc1)NC(=O)c1cnccn1)B(O)O [BORTEZOMIB] |
| 100 nM | CC(C)C[C@H](NC(=O)[C@@H](N)Cc1cc(F)cc(F)c1)B(O)O |
| 150 nM | CC(C)C[C@H](NC(=O)[C@@H](N)C(C)(C)C)B(O)O |

Tested on: not listed separately
Test: Cytotoxicity against human FSCLL cells after 24 hrs by MTT assay
Assay type: cell-based
Settings: not given
How it was run: (§1)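 Cells seeded at 3.2 × 10⁴ per well, grown 24 h at 37 °C, 5% CO₂, then exposed to inhibitor dilutions 24 h. Inhibitor from 0.1 M ethanol stock, pre-equilibrated overnight in pH 2.0 or pH 7.6 buffer. MTT (5 mg/mL) added for 3 h; formazan dissolved overnight in acidic Triton/isopropanol; A570 read. Quadruplicates; variable-slope sigmoidal fit.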

| Compound | CC50 at 24 h |
| --- | --- |
| CC[C@H](N)C(=O)N[C@@H](CC(C)C)B(O)O | 1500 nM |
| CCC[C@H](N)C(=O)N[C@@H](CC(C)C)B(O)O | 1100 nM |
| CC(C)C[C@H](NC(=O)[C@@H](N)CO)B(O)O | 1700 nM |
| CC(C)C[C@H](NC(=O)[C@H](Cc1ccccc1)NC(=O)c1cnccn1)B(O)O [BORTEZOMIB] | 4 nM |
| CC(C)C[C@H](NC(=O)[C@@H](N)Cc1cc(F)cc(F)c1)B(O)O | 47 nM |
| CC(C)C[C@H](NC(=O)[C@@H](N)C(C)(C)C)B(O)O | 710 nM |

Species on record: Mus musculus
Test: Inhibition of proteasome in mouse tumor cells relative to inhibition in blood cells
Assay type: subcellular
Settings: concentration not given here

| inhibition | Compound |
| --- | --- |
| 74.9% | CC(C)C[C@H](NC(=O)CNC(=O)c1cc(Cl)ccc1Cl)B1OC(=O)CC(CC(=O)O)(C(=O)O)O1 (some centres not stated) |
| 44.8% | CC(C)C[C@H](NC(=O)[C@H](Cc1ccccc1)NC(=O)c1cnccn1)B(O)O [BORTEZOMIB] |

Tested on: not listed separately
Test: Inhibition of intracellular chymotrypsin-like activity of 20S proteasome in human HEK293 cells after 24 hrs by fluorescence plate reader
Assay type: cell-based
Settings: HEK293, 24 h
How it was run: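 HEK 293 ZsGreen proteasome-sensor cells (stable ZsGreen–ornithine decarboxylase degron fusion, G418 maintenance) seeded 3.2 × 10⁴ per well, grown 24 h. Then 24 h with inhibitor at 37 °C, 5% CO₂. Cells lysed in HEPES/EDTA/5% Triton buffer for 1 h; fluorescence ex 485/em 535 nm. Quadruplicates; variable-slope sigmoidal fit.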

| IC50 | Compound |
| --- | --- |
| > 10000 nM | CC[C@H](N)C(=O)N[C@@H](CC(C)C)B(O)O |
| > 10000 nM | CCC[C@H](N)C(=O)N[C@@H](CC(C)C)B(O)O |
| > 10000 nM | CC(C)C[C@H](NC(=O)[C@@H](N)CO)B(O)O |
| 27 nM | CC(C)C[C@H](NC(=O)[C@H](Cc1ccccc1)NC(=O)c1cnccn1)B(O)O [BORTEZOMIB] |
| 790 nM | CC(C)C[C@H](NC(=O)[C@@H](N)Cc1cc(F)cc(F)c1)B(O)O |
| > 10000 nM | CC(C)C[C@H](NC(=O)[C@@H](N)C(C)(C)C)B(O)O |

Tested on: not listed separately
Test: Cytotoxicity against human HEK293 cells after 24 hrs by MTT assay
Assay type: cell-based
Settings: not given
How it was run: as §1

| Compound | CC50 at 24 h |
| --- | --- |
| CC(C)C[C@H](NC(=O)[C@H](Cc1ccccc1)NC(=O)c1cnccn1)B(O)O [BORTEZOMIB] | 347 nM |
